In ChEMBL document CHEMBL1212799 (2010):
Values after ≈ are worked out from the molar mass of the structure shown.

Experiments:
Klebsiella pneumoniae [1] = test: Antibacterial activity against Klebsiella pneumoniae isolate 377 assessed as reduction of bacterial count at 2 ug/ml within 6 hrs in vitro pharmacodynamic model; type: functional
Klebsiella pneumoniae [2] = test: fT>MIC in Klebsiella pneumoniae isolate 360 at 2 gram for every 8 hrs administered as 3 hrs infusion measured over 16-24 hrs in in vitro pharmcodynamic model; type: functional
Outline: (§1)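 Samples assayed by HPLC (linear 0.25–40 µg/ml). Time free drug stayed above the modal triplicate broth-microdilution MIC (CLSI) calculated for each 8-h interval.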

Pseudomonas aeruginosa [3] = test: fT>MIC in Pseudomonas aeruginosa isolate 1038 at 2 gram for every 8 hrs administered as 3 hrs infusion measured over 8-16 hrs in in vitro pharmcodynamic model; type: functional
Pseudomonas aeruginosa [4] = test: Antibacterial activity against Pseudomonas aeruginosa isolate 1038 assessed as reduction of bacterial count at 8 ug/ml within 6 hrs in vitro pharmacodynamic model; type: functional
Pseudomonas aeruginosa [5] = test: fT>MIC in Pseudomonas aeruginosa isolate 896 at 2 gram for every 8 hrs administered as 3 hrs infusion measured over 16-24 hrs in in vitro pharmcodynamic model; type: functional
Klebsiella pneumoniae [6] = test: Antibacterial activity against Klebsiella pneumoniae isolate 368 assessed as reduction of bacterial count at 32 ug/ml within 6 hrs in vitro pharmacodynamic model; type: functional
Klebsiella pneumoniae [7] = test: fT>MIC in Klebsiella pneumoniae isolate 354 at 2 gram for every 8 hrs administered as 3 hrs infusion measured over 16-24 hrs in in vitro pharmcodynamic model; type: functional; outline: as §1
Klebsiella pneumoniae [8] = test: Antibacterial activity against Klebsiella pneumoniae isolate 375 in vitro pharmacodynamic model; type: functional
Outline: (§2)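 Simulated peak 38.4 µg/ml, trough 3.04 µg/ml. CAMHB at 37°C, 10^6 CFU/ml from overnight culture, drug started at 0.5 h. Two treated models plus one growth control. Change in log10 CFU/ml over 24 h on blood agar. Detection limit 10^1 CFU/ml.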

Klebsiella pneumoniae [9] = test: fT>MIC in Klebsiella pneumoniae isolate 377 at 2 gram for every 8 hrs administered as 3 hrs infusion measured over 8-16 hrs in in vitro pharmcodynamic model; type: functional
Klebsiella pneumoniae [10] = test: fT>MIC in Klebsiella pneumoniae isolate 334 at 2 gram for every 8 hrs administered as 3 hrs infusion measured over 16-24 hrs in in vitro pharmcodynamic model; type: functional; outline: as §1
Pseudomonas aeruginosa [11] = test: fT>MIC in Pseudomonas aeruginosa isolate 896 at 2 gram for every 8 hrs administered as 3 hrs infusion measured over 0-8 hrs in in vitro pharmcodynamic model; type: functional
Pseudomonas aeruginosa [12] = test: Antibacterial activity against Pseudomonas aeruginosa isolate 988 assessed as reduction of bacterial count at 16 ug/ml within 6 hrs in vitro pharmacodynamic model; type: functional
Pseudomonas aeruginosa [13] = test: fT>MIC in Pseudomonas aeruginosa isolate 988 at 2 gram for every 8 hrs administered as 3 hrs infusion measured over 8-16 hrs in in vitro pharmcodynamic model; type: functional
Klebsiella pneumoniae [14] = test: Antibacterial activity against Klebsiella pneumoniae isolate 377 in vitro pharmacodynamic model; type: functional; outline: as §2
Pseudomonas aeruginosa [15] = test: fT>MIC in Pseudomonas aeruginosa isolate 762 at 2 gram for every 8 hrs administered as 3 hrs infusion measured over 0-8 hrs in in vitro pharmcodynamic model; type: functional
Klebsiella pneumoniae [16] = test: fT>MIC in Klebsiella pneumoniae isolate 353 at 2 gram for every 8 hrs administered as 3 hrs infusion measured over 16-24 hrs in in vitro pharmcodynamic model; type: functional, isoalte 353; outline: as §1
Pseudomonas aeruginosa [17] = test: fT>MIC in Pseudomonas aeruginosa isolate 988 at 2 gram for every 8 hrs administered as 3 hrs infusion measured over 0-8 hrs in in vitro pharmcodynamic model; type: functional
Klebsiella pneumoniae [18] = test: fT>MIC in Klebsiella pneumoniae isolate 357 at 2 gram for every 8 hrs administered as 3 hrs infusion measured over 16-24 hrs in in vitro pharmcodynamic model; type: functional; outline: as §1
Klebsiella pneumoniae [19] = test: fT>MIC in Klebsiella pneumoniae isolate 360 at 2 gram for every 8 hrs administered as 3 hrs infusion measured over 0-8 hrs in in vitro pharmcodynamic model; type: functional; outline: as §1
Klebsiella pneumoniae [20] = test: fT>MIC in Klebsiella pneumoniae isolate 360 at 2 gram for every 8 hrs administered as 3 hrs infusion measured over 8-16 hrs in in vitro pharmcodynamic model; type: functional; outline: as §1
Klebsiella pneumoniae [21] = test: Antibacterial activity against Klebsiella pneumoniae isolate 353 assessed as reduction of bacterial count at 16 ug/ml within 6 hrs in vitro pharmacodynamic model; type: functional, isoalte 353
Pseudomonas aeruginosa [22] = test: fT>MIC in Pseudomonas aeruginosa isolate 762 at 2 gram for every 8 hrs administered as 3 hrs infusion measured over 8-16 hrs in in vitro pharmcodynamic model; type: functional
Pseudomonas aeruginosa [23] = test: fT>MIC in Pseudomonas aeruginosa isolate 1177 at 2 gram for every 8 hrs administered as 3 hrs infusion measured over 16-24 hrs in in vitro pharmcodynamic model; type: functional
Klebsiella pneumoniae [24] = test: fT>MIC in Klebsiella pneumoniae isolate 334 at 2 gram for every 8 hrs administered as 3 hrs infusion measured over 0-8 hrs in in vitro pharmcodynamic model; type: functional; outline: as §1
Klebsiella pneumoniae [25] = test: Antibacterial activity against Klebsiella pneumoniae isolate 357 assessed as reduction of bacterial count at 16 ug/ml within 6 hrs in vitro pharmacodynamic model; type: functional
Klebsiella pneumoniae [26] = test: fT>MIC in Klebsiella pneumoniae isolate 368 at 2 gram for every 8 hrs administered as 3 hrs infusion measured over 16-24 hrs in in vitro pharmcodynamic model; type: functional
Klebsiella pneumoniae [27] = test: fT>MIC in Klebsiella pneumoniae isolate 357 at 2 gram for every 8 hrs administered as 3 hrs infusion measured over 0-8 hrs in in vitro pharmcodynamic model; type: functional; outline: as §1
Klebsiella pneumoniae [28] = test: Antibacterial activity against Klebsiella pneumoniae isolate 354 in vitro pharmacodynamic model; type: functional
Outline: (§3)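 Inoculum 10^6 CFU/ml; dosing began 0.5 h after inoculation. Two treated models plus one untreated control per isolate; blood-agar counts; change in log10 CFU/ml over 24 h (detection limit 10^1); drug levels checked by HPLC.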

Klebsiella pneumoniae [29] = test: fT>MIC in Klebsiella pneumoniae isolate 328A at 2 gram for every 8 hrs administered as 3 hrs infusion measured over 0-8 hrs in in vitro pharmcodynamic model; type: functional; outline: as §1
Klebsiella pneumoniae [30] = test: fT>MIC in Klebsiella pneumoniae isolate 375 at 2 gram for every 8 hrs administered as 3 hrs infusion measured over 16-24 hrs in in vitro pharmcodynamic model; type: functional
Klebsiella pneumoniae [31] = test: Antibacterial activity against Klebsiella pneumoniae isolate 328A in vitro pharmacodynamic model; type: functional; outline: as §3
Klebsiella pneumoniae [32] = test: fT>MIC in Klebsiella pneumoniae isolate 368 at 2 gram for every 8 hrs administered as 3 hrs infusion measured over 0-8 hrs in in vitro pharmcodynamic model; type: functional; outline: as §1
Pseudomonas aeruginosa [33] = test: fT>MIC in Pseudomonas aeruginosa isolate 1177 at 2 gram for every 8 hrs administered as 3 hrs infusion over 24 hrs in in vitro pharmcodynamic model; type: functional
Klebsiella pneumoniae [34] = test: fT>MIC in Klebsiella pneumoniae isolate 351 at 2 gram for every 8 hrs administered as 3 hrs infusion over 24 hrs in in vitro pharmcodynamic model; type: functional; outline: as §1
Klebsiella pneumoniae [35] = test: fT>MIC in Klebsiella pneumoniae isolate 353 at 2 gram for every 8 hrs administered as 3 hrs infusion measured over 8-16 hrs in in vitro pharmcodynamic model; type: functional, isoalte 353; outline: as §1
Pseudomonas aeruginosa [36] = test: fT>MIC in Pseudomonas aeruginosa isolate 762 at 2 gram for every 8 hrs administered as 3 hrs infusion measured over 16-24 hrs in in vitro pharmcodynamic model; type: functional
Klebsiella pneumoniae [37] = test: fT>MIC in Klebsiella pneumoniae isolate 361 at 2 gram for every 8 hrs administered as 3 hrs infusion measured over 16-24 hrs in in vitro pharmcodynamic model; type: functional; outline: as §1
Klebsiella pneumoniae [38] = test: fT>MIC in Klebsiella pneumoniae isolate 351 at 2 gram for every 8 hrs administered as 3 hrs infusion measured over 0-8 hrs in in vitro pharmcodynamic model; type: functional; outline: as §1

C[C@@H](O)[C@H]1C(=O)N2C(C(=O)O)=C(S[C@@H]3CN[C@H](C(=O)N(C)C)C3)[C@H](C)[C@H]12 [MEROPENEM]
log10cfu (Klebsiella pneumoniae [1]): >3
fT>MIC (Klebsiella pneumoniae [2]): 0%
fT>MIC (Pseudomonas aeruginosa [3]): 100%
log10cfu (Pseudomonas aeruginosa [4]): >=3
fT>MIC (Pseudomonas aeruginosa [5]): 56%
log10cfu (Klebsiella pneumoniae [6]): >3
fT>MIC (Klebsiella pneumoniae [7]): 3%
MIC (Klebsiella pneumoniae [8]): 32 µg/mL (≈ 83.4 µM)
fT>MIC (Klebsiella pneumoniae [9]): 100%
fT>MIC (Klebsiella pneumoniae [10]): 0%
fT>MIC (Pseudomonas aeruginosa [11]): 50%
log10cfu (Pseudomonas aeruginosa [12]): >=3
fT>MIC (Pseudomonas aeruginosa [13]): 50%
MIC (Klebsiella pneumoniae [14]): 2 µg/mL (≈ 5.22 µM)
fT>MIC (Pseudomonas aeruginosa [15]): 50%
fT>MIC (Klebsiella pneumoniae [16]): 0%
fT>MIC (Pseudomonas aeruginosa [17]): 47%
fT>MIC (Klebsiella pneumoniae [18]): 0%
fT>MIC (Klebsiella pneumoniae [19]): 0%
fT>MIC (Klebsiella pneumoniae [20]): 0%
log10cfu (Klebsiella pneumoniae [21]): >3
fT>MIC (Pseudomonas aeruginosa [22]): 63%
fT>MIC (Pseudomonas aeruginosa [23]): 78%
fT>MIC (Klebsiella pneumoniae [24]): 0%
log10cfu (Klebsiella pneumoniae [25]): >3
fT>MIC (Klebsiella pneumoniae [26]): 0%
fT>MIC (Klebsiella pneumoniae [27]): 12%
MIC (Klebsiella pneumoniae [28]): 8 µg/mL (≈ 20.9 µM)
fT>MIC (Klebsiella pneumoniae [29]): 69%
fT>MIC (Klebsiella pneumoniae [30]): 0%
MIC (Klebsiella pneumoniae [31]): 8 µg/mL (≈ 20.9 µM)
fT>MIC (Klebsiella pneumoniae [32]): 0%
fT>MIC (Pseudomonas aeruginosa [33]): 69%
fT>MIC (Klebsiella pneumoniae [34]): 69%
fT>MIC (Klebsiella pneumoniae [35]): 59%
fT>MIC (Pseudomonas aeruginosa [36]): 56%
fT>MIC (Klebsiella pneumoniae [37]): 0%
fT>MIC (Klebsiella pneumoniae [38]): 69%
